Experimental data as given in ChEMBL document CHEMBL1141712, “Kinase array design, back to front: biaryl amides” (Bioorg Med Chem Lett, 2008).
Blank lines part the entries; values can stand above or below the compound they belong to.

Key:
[1] = target: T1, Mitogen-activated protein kinase 14 (Homo sapiens, UniProt Q16539); test: Displacement of fluorescent ATP competitive ligand from p38alpha
[2] = target: Vascular endothelial growth factor receptor 2 (Homo sapiens, UniProt P35968); test: Inhibition of VEGFR2
[3] = target: Cyclin-dependent kinase 2 (Homo sapiens, UniProt P24941); test: Inhibition of CDK2
[4] = target: Dual specificity mitogen-activated protein kinase kinase 1 (Homo sapiens, UniProt Q02750); test: Inhibition of MEK1 by cRaf/mek/Erk cascade assay
[5] = target: T2, Serine/threonine-protein kinase Sgk1 (Homo sapiens, UniProt O00141); test: Inhibition of SGK1
T2 sequence (O00141 whole entry): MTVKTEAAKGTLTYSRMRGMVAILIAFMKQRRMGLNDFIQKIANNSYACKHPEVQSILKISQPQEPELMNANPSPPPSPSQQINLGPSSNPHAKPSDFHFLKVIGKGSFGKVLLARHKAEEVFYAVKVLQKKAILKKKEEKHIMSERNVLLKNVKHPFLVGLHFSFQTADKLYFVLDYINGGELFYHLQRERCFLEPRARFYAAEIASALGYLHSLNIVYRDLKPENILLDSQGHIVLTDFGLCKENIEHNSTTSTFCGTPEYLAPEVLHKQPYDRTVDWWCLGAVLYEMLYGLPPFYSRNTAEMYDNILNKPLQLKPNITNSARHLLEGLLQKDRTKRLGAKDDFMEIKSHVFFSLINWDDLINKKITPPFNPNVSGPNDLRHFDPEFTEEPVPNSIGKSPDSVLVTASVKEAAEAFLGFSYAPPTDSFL

[6] = target: Serine/threonine-protein kinase PLK1 (Homo sapiens, UniProt P53350); test: Inhibition of PLK1
[7] = target: Mitogen-activated protein kinase 10 (Homo sapiens, UniProt P53779); test: Inhibition of JNK3
[8] = target: Macrophage colony-stimulating factor 1 receptor (Homo sapiens, UniProt P07333); test: Inhibition of cFMS
[9] = target: Tyrosine-protein kinase Lck (Homo sapiens, UniProt P06239)
[10] = target: Receptor tyrosine-protein kinase erbB-4 (Homo sapiens, UniProt Q15303); test: Inhibition of ErbB4
[11] = target: Epidermal growth factor receptor (Homo sapiens, UniProt P00533)
[12] = target: T1, Mitogen-activated protein kinase 14; test: Inhibition of p38alpha
Summary of the method: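 p38α Ki determined by measuring displacement of a fluorescent ATP-competitive inhibitor from the enzyme. Impure products and those giving inconsistent assay results were excluded.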

Blood = test: Inhibition of LPS-stimulated TNFalpha release in human whole blood; assay type: functional, tissue-based
PBMC = test: Inhibition of LPS-stimulated TNFalpha release in human PBMCs; assay type: functional, cell-based
[13] = AUC ( 0 to 12 hrs) in Lewis rat at 1 mg/kg, po; assay type: ADME, organism-based; parameters: time < 12 hr, dose 1 mg/kg, route oral; conditions: plasma
[14] = Volume of distribution at steady state in Lewis rat at 1 mg/kg, iv; assay type: ADME, organism-based; parameters: dose 1 mg/kg, route intravenous; conditions: in vivo, read-out: Vdss
Summary of the method: (§1)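 Male Lewis rats were dosed at 1 mg/kg intravenously and orally, with compound given as a solution in 10% DMSO/70% PEG200/20% water. Blood was collected over 12 h, and parameters were derived from a composite blood sampling profile.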

[15] = Terminal half life in Lewis rat at 1 mg/kg, iv; assay type: ADME, organism-based; parameters: dose 1 mg/kg, route intravenous; conditions: in vivo, read-out: beta t1/2 (converted); summary of the method: as §1
[16] = Plasma clearance in Lewis rat at 1 mg/kg, iv; assay type: ADME, organism-based; parameters: dose 1 mg/kg, route intravenous; summary of the method: as §1
[17] = Oral bioavailability in Lewis rat at 1 mg/kg; assay type: ADME, organism-based; conditions: in vivo; summary of the method: as §1

Sequence of Receptor tyrosine-protein kinase erbB-4 (Q15303 whole entry): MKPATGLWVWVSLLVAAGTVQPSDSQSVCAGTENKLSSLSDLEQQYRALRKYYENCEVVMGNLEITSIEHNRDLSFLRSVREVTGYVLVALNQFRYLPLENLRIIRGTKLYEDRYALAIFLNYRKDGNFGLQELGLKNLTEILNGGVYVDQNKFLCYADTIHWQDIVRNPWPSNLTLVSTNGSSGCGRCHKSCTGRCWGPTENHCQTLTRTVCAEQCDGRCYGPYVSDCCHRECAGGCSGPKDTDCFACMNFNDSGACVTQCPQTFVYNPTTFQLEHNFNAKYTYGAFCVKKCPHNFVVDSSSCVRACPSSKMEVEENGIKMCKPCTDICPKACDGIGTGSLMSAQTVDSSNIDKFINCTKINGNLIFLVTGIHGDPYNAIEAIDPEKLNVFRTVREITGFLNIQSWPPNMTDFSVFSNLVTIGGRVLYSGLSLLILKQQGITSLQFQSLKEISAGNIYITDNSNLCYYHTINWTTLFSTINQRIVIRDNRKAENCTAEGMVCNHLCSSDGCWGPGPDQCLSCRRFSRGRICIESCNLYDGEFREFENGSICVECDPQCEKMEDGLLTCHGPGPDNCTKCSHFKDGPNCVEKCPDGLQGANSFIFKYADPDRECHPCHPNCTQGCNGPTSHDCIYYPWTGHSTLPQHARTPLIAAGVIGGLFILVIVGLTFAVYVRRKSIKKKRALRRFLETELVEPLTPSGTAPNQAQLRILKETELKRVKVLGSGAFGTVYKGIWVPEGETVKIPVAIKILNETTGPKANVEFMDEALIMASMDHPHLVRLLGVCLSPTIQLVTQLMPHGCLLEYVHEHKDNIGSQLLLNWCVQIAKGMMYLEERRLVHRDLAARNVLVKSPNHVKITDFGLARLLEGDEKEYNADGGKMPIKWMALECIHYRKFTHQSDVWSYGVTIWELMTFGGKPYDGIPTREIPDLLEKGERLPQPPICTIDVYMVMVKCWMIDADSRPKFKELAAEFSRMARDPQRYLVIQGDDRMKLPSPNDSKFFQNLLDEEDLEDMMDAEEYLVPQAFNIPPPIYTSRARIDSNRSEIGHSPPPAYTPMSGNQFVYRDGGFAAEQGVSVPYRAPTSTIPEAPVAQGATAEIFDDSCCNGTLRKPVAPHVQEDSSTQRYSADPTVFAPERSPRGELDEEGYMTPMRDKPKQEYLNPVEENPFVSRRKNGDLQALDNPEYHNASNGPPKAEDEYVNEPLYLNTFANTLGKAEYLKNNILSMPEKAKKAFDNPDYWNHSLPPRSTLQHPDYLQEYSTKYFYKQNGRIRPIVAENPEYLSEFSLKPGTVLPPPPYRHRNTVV
Sequence of Mitogen-activated protein kinase 10 (P53779 whole entry): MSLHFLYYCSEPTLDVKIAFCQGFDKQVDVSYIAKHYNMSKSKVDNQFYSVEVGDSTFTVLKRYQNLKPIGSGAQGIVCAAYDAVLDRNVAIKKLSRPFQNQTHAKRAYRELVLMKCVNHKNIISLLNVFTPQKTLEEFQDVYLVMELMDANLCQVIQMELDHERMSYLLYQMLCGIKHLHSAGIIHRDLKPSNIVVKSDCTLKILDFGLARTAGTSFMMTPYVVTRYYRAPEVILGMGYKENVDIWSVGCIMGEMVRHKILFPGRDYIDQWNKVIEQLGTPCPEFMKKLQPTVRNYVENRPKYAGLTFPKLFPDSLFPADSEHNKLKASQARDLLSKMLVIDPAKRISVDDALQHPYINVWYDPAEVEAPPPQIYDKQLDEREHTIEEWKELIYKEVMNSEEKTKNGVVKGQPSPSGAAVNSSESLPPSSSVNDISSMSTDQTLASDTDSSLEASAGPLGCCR
Sequence of Dual specificity mitogen-activated protein kinase kinase 1 (Q02750 whole entry): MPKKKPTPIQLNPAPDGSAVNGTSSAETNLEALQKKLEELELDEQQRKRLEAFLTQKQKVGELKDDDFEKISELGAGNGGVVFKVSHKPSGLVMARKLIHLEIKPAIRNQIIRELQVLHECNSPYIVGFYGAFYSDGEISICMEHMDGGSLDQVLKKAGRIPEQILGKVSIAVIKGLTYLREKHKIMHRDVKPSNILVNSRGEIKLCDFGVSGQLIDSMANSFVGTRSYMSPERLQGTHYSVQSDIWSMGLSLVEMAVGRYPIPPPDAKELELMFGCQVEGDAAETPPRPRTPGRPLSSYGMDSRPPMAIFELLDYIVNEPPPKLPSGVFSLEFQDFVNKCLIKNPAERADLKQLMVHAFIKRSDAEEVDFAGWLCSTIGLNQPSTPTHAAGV
Sequence of Tyrosine-protein kinase Lck (P06239 whole entry): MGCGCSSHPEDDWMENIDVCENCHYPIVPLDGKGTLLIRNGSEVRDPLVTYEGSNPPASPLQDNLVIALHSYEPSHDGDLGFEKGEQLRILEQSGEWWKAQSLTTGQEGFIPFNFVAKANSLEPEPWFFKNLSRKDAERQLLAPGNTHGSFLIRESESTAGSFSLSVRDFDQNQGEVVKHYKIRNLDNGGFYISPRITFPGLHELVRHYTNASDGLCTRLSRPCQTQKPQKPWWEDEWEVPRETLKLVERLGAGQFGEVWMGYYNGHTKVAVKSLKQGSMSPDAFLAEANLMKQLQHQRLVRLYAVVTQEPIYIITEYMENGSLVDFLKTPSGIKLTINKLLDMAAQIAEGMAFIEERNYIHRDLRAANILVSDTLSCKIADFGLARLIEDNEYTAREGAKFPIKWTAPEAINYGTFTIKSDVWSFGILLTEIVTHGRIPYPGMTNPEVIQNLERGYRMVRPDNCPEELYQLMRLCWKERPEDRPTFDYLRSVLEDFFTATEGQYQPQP
Sequence of Epidermal growth factor receptor (P00533 whole entry): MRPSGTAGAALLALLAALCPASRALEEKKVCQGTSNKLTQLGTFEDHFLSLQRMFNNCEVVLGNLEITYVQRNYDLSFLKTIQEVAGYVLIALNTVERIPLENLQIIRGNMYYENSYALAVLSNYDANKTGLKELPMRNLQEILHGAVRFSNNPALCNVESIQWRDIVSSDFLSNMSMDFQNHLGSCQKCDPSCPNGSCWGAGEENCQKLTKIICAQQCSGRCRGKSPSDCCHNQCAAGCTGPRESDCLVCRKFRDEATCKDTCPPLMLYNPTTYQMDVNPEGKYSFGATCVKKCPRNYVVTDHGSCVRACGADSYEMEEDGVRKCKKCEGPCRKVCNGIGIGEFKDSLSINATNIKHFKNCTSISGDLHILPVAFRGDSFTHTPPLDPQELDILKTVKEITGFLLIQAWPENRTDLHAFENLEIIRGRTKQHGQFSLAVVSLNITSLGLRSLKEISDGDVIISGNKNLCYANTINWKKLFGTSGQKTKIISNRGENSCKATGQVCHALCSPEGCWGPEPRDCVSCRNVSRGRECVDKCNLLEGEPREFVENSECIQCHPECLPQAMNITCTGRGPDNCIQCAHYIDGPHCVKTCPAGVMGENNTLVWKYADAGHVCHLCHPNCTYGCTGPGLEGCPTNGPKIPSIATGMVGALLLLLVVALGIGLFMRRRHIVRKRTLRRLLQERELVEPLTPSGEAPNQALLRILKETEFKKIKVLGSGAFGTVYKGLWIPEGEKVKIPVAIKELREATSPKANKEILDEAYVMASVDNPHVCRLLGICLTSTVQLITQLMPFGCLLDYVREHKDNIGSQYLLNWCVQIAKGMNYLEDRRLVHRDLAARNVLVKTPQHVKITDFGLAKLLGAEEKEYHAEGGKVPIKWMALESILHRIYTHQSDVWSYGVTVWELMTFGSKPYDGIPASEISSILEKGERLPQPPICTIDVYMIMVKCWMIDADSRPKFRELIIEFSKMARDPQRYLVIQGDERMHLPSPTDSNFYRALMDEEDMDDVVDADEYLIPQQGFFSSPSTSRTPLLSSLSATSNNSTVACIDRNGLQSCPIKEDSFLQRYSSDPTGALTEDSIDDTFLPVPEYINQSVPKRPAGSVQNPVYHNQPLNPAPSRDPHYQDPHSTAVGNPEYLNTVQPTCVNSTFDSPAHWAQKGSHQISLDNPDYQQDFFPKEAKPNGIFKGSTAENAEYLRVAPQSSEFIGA
Sequence of Macrophage colony-stimulating factor 1 receptor (P07333 whole entry): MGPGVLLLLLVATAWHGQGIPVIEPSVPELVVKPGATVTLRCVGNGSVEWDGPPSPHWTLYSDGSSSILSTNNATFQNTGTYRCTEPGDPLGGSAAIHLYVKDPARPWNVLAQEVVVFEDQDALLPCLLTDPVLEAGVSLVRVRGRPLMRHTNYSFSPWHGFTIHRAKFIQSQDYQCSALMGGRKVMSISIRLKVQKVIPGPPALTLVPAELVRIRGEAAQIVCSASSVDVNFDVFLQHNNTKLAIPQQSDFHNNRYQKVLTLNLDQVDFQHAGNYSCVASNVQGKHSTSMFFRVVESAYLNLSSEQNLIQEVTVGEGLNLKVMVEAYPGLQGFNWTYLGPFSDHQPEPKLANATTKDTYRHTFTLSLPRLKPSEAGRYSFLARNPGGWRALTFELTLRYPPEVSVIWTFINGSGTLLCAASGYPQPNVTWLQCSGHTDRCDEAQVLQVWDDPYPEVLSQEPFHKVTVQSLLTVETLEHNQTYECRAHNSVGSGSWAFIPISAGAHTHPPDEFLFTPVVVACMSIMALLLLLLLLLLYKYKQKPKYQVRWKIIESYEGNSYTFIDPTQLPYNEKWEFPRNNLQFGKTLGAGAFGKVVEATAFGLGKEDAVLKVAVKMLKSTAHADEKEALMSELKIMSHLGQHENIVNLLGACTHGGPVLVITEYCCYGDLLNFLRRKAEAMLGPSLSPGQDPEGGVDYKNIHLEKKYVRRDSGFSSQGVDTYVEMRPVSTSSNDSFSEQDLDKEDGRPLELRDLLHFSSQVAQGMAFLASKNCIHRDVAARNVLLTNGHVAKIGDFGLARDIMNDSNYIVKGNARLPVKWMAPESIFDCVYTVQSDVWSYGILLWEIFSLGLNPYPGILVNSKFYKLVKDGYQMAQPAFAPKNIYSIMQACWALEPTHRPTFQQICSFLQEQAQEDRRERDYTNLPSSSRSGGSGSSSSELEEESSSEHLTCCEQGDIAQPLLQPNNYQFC

SMILES: Cc1ccc(C(=O)NC2CC2)cc1-c1ccc2cc[nH]c(=O)c2c1
Ki [1]: 0.42 µM

SMILES: Cc1ccc(C(=O)Nc2cccc(N3CCOCC3)c2)cc1-c1ccc2c(C3CCNCC3)noc2c1
IC50 [2]: > 20 µM
IC50 [3]: > 20 µM
IC50 [4]: 0.04 µM
IC50 [5]: > 33 µM
IC50 [6]: > 25 µM
IC50 [7]: > 16 µM
IC50 [8]: > 20 µM

SMILES: Cc1ccc(C(=O)Nc2cccc(N3CCOCC3)c2)cc1-c1ccc2onc(C)c2c1
Ki [1]: 0.38 µM

SMILES: Cc1ccc(NC(=O)c2ccc(CN3CCN(C)CC3)cc2)cc1-c1ccc2c(N)noc2c1
IC50 [2]: > 20 µM
IC50 [3]: > 20 µM
IC50 [5]: > 33 µM
IC50 [9]: 1 µM
IC50 [10]: > 25 µM
IC50 [6]: > 25 µM
IC50 [7]: > 16 µM
IC50 [11]: > 25 µM
Ki [1]: > 0.85 µM
IC50 [8]: 0.09 µM

SMILES: Cc1ccc(C(=O)Nc2cccc(N3CCOCC3)c2)cc1I
Ki [12]: > 2 µM

SMILES: Cc1ccc(C(=O)Nc2cccc(N3CCOCC3)c2)cc1-c1ccc2nc(N)[nH]c(=O)c2c1
Ki [1]: 0.0047 µM

SMILES: CCCCn1c(=O)[nH]c2cc(-c3cc(C(=O)Nc4cccc(N5CCOCC5)c4)ccc3C)ccc2c1=O
Ki [1]: 0.019 µM

SMILES: Cc1ccc(C(=O)Nc2cccc(N3CCOCC3)c2)cc1-c1ccc2ccncc2c1
Ki [1]: 0.0045 µM

SMILES: Cc1ccc(C(=O)NC2CC2)cc1-c1ccc2nc(N)[nH]c(=O)c2c1
Ki [1]: 0.049 µM

SMILES: Cc1ccc(NC(=O)c2ccc(CN3CCN(C)CC3)cc2)cc1-c1ccc(-c2csc(N)n2)cc1
IC50 [2]: > 20 µM
IC50 [3]: > 20 µM
IC50 [5]: > 33 µM
IC50 [9]: 2 µM
IC50 [10]: > 25 µM
IC50 [6]: > 25 µM
IC50 [7]: > 16 µM
IC50 [11]: > 25 µM
Ki [1]: > 0.85 µM
IC50 [8]: 0.09 µM

SMILES: Cc1ccc(C(=O)NC2CC2)cc1-c1ccc2ccncc2c1
IC50 [2]: 0.5 µM
IC50 [3]: > 20 µM
IC50 [5]: > 33 µM
IC50 [9]: 3 µM
IC50 [10]: > 25 µM
IC50 (Blood): 0.1 µM
IC50 [6]: > 25 µM
IC50 [7]: > 16 µM
IC50 [11]: > 25 µM
Ki [1]: 0.011 µM
IC50 [8]: 0.6 µM
IC50 (PBMC): 0.1 µM

SMILES: Cc1ccc(C(=O)NC2CC2)cc1-c1ccc2[nH]ncc2c1 [GW820759X]
Ki [1]: 0.087 µM

SMILES: Cc1nnc(-c2ccc(-c3cc(C(=O)NC4CC4)ccc3C)c(C)c2)o1
IC50 [2]: > 20 µM
IC50 [3]: > 20 µM
AUC(0-t) at 12 h [13]: 4.18 µg·h/mL
IC50 [4]: 20 µM
IC50 [5]: > 33 µM
Vd [14]: 1.2 L/kg
half-life [15]: 4.6 h
clearance [16]: 0.18 L/h/kg
IC50 (Blood): 1 µM
IC50 [6]: > 25 µM
IC50 [8]: > 20 µM
IC50 (PBMC): 0.1 µM
bioavailability [17]: 91%

Further compounds by falling Ki [1], results first:

Ki [1]: 2 µM
SMILES: CCCCn1c(=O)[nH]c2cc(-c3cc(NC(=O)c4ccc(CN5CCN(C)CC5)cc4)ccc3C)ccc2c1=O

Ki [1]: 1.1 µM
SMILES: Cc1ccc(C(=O)NC2CC2)cc1-c1ccc2onc(C)c2c1

Ki [1]: 0.29 µM
SMILES: Cc1ccc(C(=O)Nc2cccc(N3CCOCC3)c2)cc1-c1ccc2[nH]c(=O)ccc2c1

Ki [1]: 0.019 µM
SMILES: Cc1ccc(C(=O)Nc2cccc(N3CCOCC3)c2)cc1-c1ccc2c(N)noc2c1

Ki [1]: 0.018 µM
SMILES: CCCCn1c(=O)[nH]c2cc(-c3cc(C(=O)NC4CC4)ccc3C)ccc2c1=O

Ki [1]: 0.018 µM
SMILES: Cc1ccc(C(=O)Nc2cccc(N3CCOCC3)c2)cc1-c1ccc2cc[nH]c(=O)c2c1

Ki [1]: 0.017 µM
SMILES: Cc1nc(-c2ccc(-c3cc(C(=O)Nc4cccc(N5CCOCC5)c4)ccc3C)cc2)no1

Ki [1]: 0.0068 µM
SMILES: Cc1ccc(NC(=O)c2ccnc(N3CCCC3)c2)cc1-c1ccc2nc(N)[nH]c(=O)c2c1

Ki [1]: 0.0067 µM
SMILES: Cc1ccc(NC(=O)c2ccnc(N3CCCC3)c2)cc1-c1ccc(-c2csc(N)n2)cc1

Ki [1]: 0.0067 µM
SMILES: Cc1ccc(C(=O)NC2CC2)cc1-c1ccc2c(=O)cc(-c3cccs3)oc2c1

IC50 [2]: > 20 µM
IC50 [3]: > 20 µM
IC50 [4]: > 50 µM
IC50 [5]: > 33 µM
IC50 [10]: > 25 µM
IC50 (Blood): 3 µM
IC50 [6]: > 25 µM
IC50 [11]: > 25 µM
Ki [1]: 0.004 µM
IC50 [8]: > 20 µM
SMILES: Cc1ccc(C(=O)NC2CC2)cc1-c1ccc2c(C3CCNCC3)noc2c1
IC50 (PBMC): 0.2 µM
